ChEMBL document CHEMBL1275269, “Cyclization of some carbothioamide derivatives containing antipyrine and triazole moieties and investigation of their antimicrobial activities” (2010)
Calls of active or inactive are those of the source. The rule behind the calls is not given here.

Key:
[1] = tested on: Candida tropicalis; assay: Antifungal activity against Candida tropicalis ATCC 13803 after 18 hrs by agar-well diffusion method; type: functional
Procedure, shortened: (§1)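 Yeast flood-inoculated onto Sabouraud dextrose agar and dried. Five-millimetre wells were cut with a sterile cork-borer, and test substance was delivered into each well.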

[2] = tested on: Escherichia coli; assay: Antibacterial activity against Escherichia coli ATCC 25922 after 18 hrs by agar-well diffusion method; type: functional; as to IZ: test concentration or dose not given here
Procedure, shortened: (§2)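 Microorganisms flood-inoculated onto the surface of Mueller-Hinton agar or Sabouraud dextrose agar, then dried. 5 mm diameter wells cut into the agar with a sterile cork-borer.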

[3] = tested on: Bacillus cereus; assay: Antibacterial activity against Bacillus cereus 702 after 18 hrs by agar-well diffusion method; type: functional; procedure, shortened: as §2; as to IZ: test concentration or dose not given here
[4] = tested on: Yersinia pseudotuberculosis; assay: Antibacterial activity against Yersinia pseudotuberculosis ATCC 911 after 18 hrs by agar-well diffusion method; type: functional
Procedure, shortened: (§3)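 Organisms flood-inoculated onto the agar surface and dried. Five-millimetre wells were cut with a sterile cork-borer, and test substance was delivered into each well.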

[5] = tested on: Aspergillus niger; assay: Antifungal activity against Aspergillus niger RSKK 4017 after 18 hrs by agar-well diffusion method; type: functional, organism-based; procedure, shortened: as §2
[6] = tested on: Mycolicibacterium smegmatis; assay: Antibacterial activity against Mycobacterium smegmatis ATCC 607 after 18 hrs by agar-well diffusion method; type: functional; procedure, shortened: as §2; as to IZ: test concentration or dose not given here
[7] = tested on: Pseudomonas aeruginosa; assay: Antibacterial activity against Pseudomonas aeruginosa ATCC 43288 after 18 hrs by agar-well diffusion method; type: functional; procedure, shortened: as §2; as to IZ: test concentration or dose not given here
[8] = tested on: Staphylococcus aureus; assay: Antibacterial activity against Staphylococcus aureus ATCC 25923 after 18 hrs by agar-well diffusion method; type: functional; procedure, shortened: as §2; as to IZ: test concentration or dose not given here
[9] = tested on: Klebsiella aerogenes; assay: Antibacterial activity against Enterobacter aerogenes ATCC 13048 after 18 hrs by agar-well diffusion method; type: functional; procedure, shortened: as §2; as to IZ: test concentration or dose not given here
[10] = tested on: Enterococcus faecalis; assay: Antibacterial activity against Enterococcus faecalis ATCC 29212 after 18 hrs by agar-well diffusion method; type: functional; procedure, shortened: as §2; as to IZ: test concentration or dose not given here
[11] = tested on: Candida albicans; assay: Antifungal activity against Candida albicans ATCC 60193 after 18 hrs by agar-well diffusion method; type: functional; procedure, shortened: as §1
[12] = tested on: Saccharomyces cerevisiae; assay: Antifungal activity against Saccharomyces cerevisiae RSKK 251 after 18 hrs by agar-well diffusion method; type: functional; procedure, shortened: as §3

SMILES | Activity [1] | inhibition zone (IZ) [2] [mm] | inhibition zone (IZ) [3] [mm] | inhibition zone (IZ) [4] [mm] | Activity [5] | inhibition zone (IZ) [6] [mm] | inhibition zone (IZ) [7] [mm] | inhibition zone (IZ) [8] [mm] | inhibition zone (IZ) [9] [mm] | inhibition zone (IZ) [10] [mm] | Activity [11] | Activity [12] | Activity [9] | Activity [3] | Activity [8] | Activity [10] | other results
Cc1c(-n2c(Cc3ccc(Cl)cc3)nn(Cc3nnc(S)n3Cc3ccccc3)c2=O)c(=O)n(-c2ccccc2)n1C | Active | 35 | 30 | 30 | Active | 33 | 30 | 30 | 30 | 28 | Active | Active | – | – | – | – | –
Cc1c(-n2c(Cc3ccc(Cl)cc3)nn(CC(=O)NNC(=S)Nc3ccccc3)c2=O)c(=O)n(-c2ccccc2)n1C | Active | 10 | 10 | 8 | Active | 10 | 8 | 8 | – | 8 | Active | Active | Active | – | – | – | –
Cc1c(-n2c(Cc3ccc(Cl)cc3)nn(CC(=O)N/N=c3/scc(-c4ccc(Cl)cc4)n3-c3ccccc3)c2=O)c(=O)n(-c2ccccc2)n1C | Active | 15 | – | 12 | Active | 10 | – | – | – | – | Active | Active | Active | Active | Active | Active | Activity [7]: Active
Cc1c(-n2c(Cc3ccc(Cl)cc3)nn(CC(=O)NNC(=S)Nc3ccc(F)cc3)c2=O)c(=O)n(-c2ccccc2)n1C | Active | 15 | 10 | 10 | Active | 15 | 10 | 10 | 8 | 8 | Active | Active | – | – | – | – | –
Cc1c(-n2c(Cc3ccc(Cl)cc3)nn(CC(=O)NNC(=S)NCc3ccccc3)c2=O)c(=O)n(-c2ccccc2)n1C | Active | 15 | 10 | 10 | Active | 15 | 10 | 10 | 10 | 8 | Active | Active | – | – | – | – | –
Cc1c(-n2c(Cc3ccc(Cl)cc3)nn(Cc3nnc(S)o3)c2=O)c(=O)n(-c2ccccc2)n1C | Active | 35 | 30 | 30 | Active | 38 | 30 | 30 | 30 | 28 | Active | Active | – | – | – | – | –
OC(Cn1cncn1)(Cn1cncn1)c1ccc(F)cc1F [FLUCONAZOLE] | – | – | – | – | – | – | – | – | – | – | – | – | – | – | – | – | inhibition zone (IZ) [1]: 25 mm; inhibition zone (IZ) [11]: 25 mm; inhibition zone (IZ) [12]: >25 mm
Cc1c(-n2c(Cc3ccc(Cl)cc3)nn(Cc3nnc(Nc4ccccc4)s3)c2=O)c(=O)n(-c2ccccc2)n1C | Active | 25 | – | 25 | Active | 25 | 35 | – | 25 | – | Active | Active | – | Active | Active | Active | –
Cc1c(-n2c(Cc3ccc(Cl)cc3)nn(Cc3nnc(S)n3-c3ccccc3)c2=O)c(=O)n(-c2ccccc2)n1C | Active | 25 | 30 | 30 | Active | 34 | 30 | 25 | 25 | 20 | Active | Active | – | – | – | – | –
Cc1c(-n2c(Cc3ccc(Cl)cc3)nn(Cc3nnc(S)n3-c3ccc(F)cc3)c2=O)c(=O)n(-c2ccccc2)n1C | Active | 35 | 30 | 30 | Active | 30 | 28 | 30 | 30 | 28 | Active | Active | – | – | – | – | –
Cc1c(-n2c(Cc3ccc(Cl)cc3)n[nH]c2=O)c(=O)n(-c2ccccc2)n1C | Active | – | – | – | Active | – | – | – | – | – | Active | Active | Active | Active | Active | Active | Activity [2]: Active; Activity [4]: Active; Activity [6]: Active; Activity [7]: Active
CCOC(=O)Cn1nc(Cc2ccc(Cl)cc2)n(-c2c(C)n(C)n(-c3ccccc3)c2=O)c1=O | Active | – | – | – | Active | – | – | – | – | – | Active | Active | Active | Active | Active | Active | Activity [2]: Active; Activity [4]: Active; Activity [6]: Active; Activity [7]: Active
Cc1c(-n2c(Cc3ccc(Cl)cc3)nn(CC(=O)N/N=c3/scc(-c4ccc([N+](=O)[O-])cc4)n3-c3ccccc3)c2=O)c(=O)n(-c2ccccc2)n1C | Active | 15 | 20 | 30 | Active | 25 | 20 | 30 | – | 18 | Active | Active | Active | – | – | – | –
CN[C@@H]1[C@H](O[C@H]2[C@H](O[C@H]3[C@H](O)[C@@H](O)[C@H](N=C(N)N)[C@@H](O)[C@@H]3N=C(N)N)O[C@@H](C)[C@]2(O)C=O)O[C@@H](CO)[C@H](O)[C@H]1O [STREPTOMYCIN] | – | – | – | – | – | 35 | – | – | – | – | – | – | – | – | – | – | –
CC1(C)S[C@@H]2[C@H](NC(=O)[C@H](N)c3ccccc3)C(=O)N2[C@H]1C(=O)O [AMPICILLIN] | – | 10 | 15 | 18 | – | – | 18 | 35 | 10 | 10 | – | – | – | – | – | – | –
Cc1c(-n2c(Cc3ccc(Cl)cc3)nn(CC(=O)NN)c2=O)c(=O)n(-c2ccccc2)n1C | Active | – | – | – | Active | – | – | – | – | – | Active | Active | Active | Active | Active | Active | Activity [2]: Active; Activity [4]: Active; Activity [6]: Active; Activity [7]: Active
Cc1c(-n2c(Cc3ccc(Cl)cc3)nn(Cc3nnc(NCc4ccccc4)s3)c2=O)c(=O)n(-c2ccccc2)n1C | Active | 25 | – | 25 | Active | 25 | 30 | – | 25 | – | Active | Active | – | Active | Active | Active | –
Cc1c(-n2c(Cc3ccc(Cl)cc3)nn(Cc3nnc(Nc4ccc(F)cc4)s3)c2=O)c(=O)n(-c2ccccc2)n1C | Active | 20 | – | 25 | Active | 25 | 20 | – | 25 | – | Active | Active | – | Active | Active | Active | –
